Reference: ChEMBL document CHEMBL2057145, “Development of novel antibacterial agents against methicillin-resistant Staphylococcus aureus” (Bioorg Med Chem, 2012)
≈ marks a conversion by molar mass, not a printed value.

Experiments:
[1] = tested on: Staphylococcus epidermidis; experiment: Antibacterial activity against Staphylococcus epidermidis ATCC 12228 after 24 hrs by broth microdilution method; type: functional; conditions: ATCC 12228, 24 h
Staphylococcus aureus [2] = experiment: Antibacterial activity against methicillin-resistant Staphylococcus aureus ATCC 33592 after 24 hrs by broth microdilution method; type: functional; conditions: ATCC 33592, 24 h
How it was run: (§1)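 CLSI broth microdilution. Bacteria grown overnight on LB agar, suspended in PBS, then exposed to test agents at 0.25 to 64 µg/mL in triplicate. Incubation 37 °C for 24 h. MIC is the lowest concentration with no visible bacterial growth. DMSO stocks diluted in culture medium to a final DMSO of 0.1%.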

[3] = tested on: Staphylococcus saprophyticus; experiment: Antibacterial activity against Staphylococcus saprophyticus ATCC 15305 after 24 hrs by broth microdilution method; type: functional; conditions: ATCC 15305, 24 h
Staphylococcus aureus [4] = experiment: Antibacterial activity against Staphylococcus aureus ATCC 29213 after 24 hrs by broth microdilution method; type: functional; conditions: ATCC 29213, 24 h
Staphylococcus hominis = experiment: Antibacterial activity against Staphylococcus hominis ATCC 27844 after 24 hrs by broth microdilution method; type: functional; conditions: ATCC 27844, 24 h
[5] = tested on: Staphylococcus haemolyticus; experiment: Antibacterial activity against Staphylococcus haemolyticus ATCC 29970 after 24 hrs by broth microdilution method; type: functional; conditions: ATCC 29970, 24 h
[6] = tested on: Staphylococcus epidermidis; experiment: Antibacterial activity against Staphylococcus epidermidis ATCC 35984 after 24 hrs by broth microdilution method; type: functional; conditions: RP62A
Staphylococcus aureus [7] = experiment: Antibacterial activity against methicillin-resistant Staphylococcus aureus expressing […] subtype VT after 24 hrs by broth microdilution method; type: functional; how it was run: as §1
[8] = tested on: Staphylococcus intermedius; experiment: Antibacterial activity against Staphylococcus intermedius ATCC 29663 after 24 hrs by broth microdilution method; type: functional; conditions: ATCC 29663, 24 h
Staphylococcus aureus [9] = experiment: Antibacterial activity against methicillin-resistant Staphylococcus aureus ATCC 49476 after 24 hrs by broth microdilution method; conditions: ATCC 49476, 24 h
Staphylococcus aureus [10] = experiment: Antibacterial activity against Staphylococcus aureus ATCC 12598 after 24 hrs by broth microdilution method; type: functional; conditions: ATCC 12598, 24 h
How it was run: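 CLSI broth microdilution. Incubation 37 °C for 24 h. MIC is the lowest concentration with no visible bacterial growth. DMSO stocks diluted in culture medium to a final DMSO of 0.1%.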

[11] = tested on: Staphylococcus lugdunensis; experiment: Antibacterial activity against Staphylococcus lugdunensis isolate NTUH after 24 hrs by broth microdilution method; type: functional
[12] = Selectivity ratio of IC50 for human HT-29 cells to MIC for Staphylococcus aureus ATCC 29213; type: functional
How it was run: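 Ratio of HT-29 IC50 (MTT assay, 24 h exposure) to MIC against S. aureus ATCC 29213 (CLSI broth microdilution, 24 h, 37 °C).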

HT-29 = experiment: Antiproliferative activity against human HT-29 cells after 24 hrs by MTT assay; type: cell-based; conditions: HT-29, 24 h
How it was run: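 HT-29 human colon adenocarcinoma cells seeded at 1 × 10⁴ cells/well in RPMI 1640 with 10% FBS and 10 µg/mL gentamicin, left overnight at 37 °C, 5% CO₂. Medium then replaced with medium holding test agents (final DMSO 0.1%; DMSO-only controls), at least 6 wells per condition, for 24 h. Viability read by MTT (0.5 mg/mL, 2 h, 37 °C), DMSO solubilization, absorbance 570 nm.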

Staphylococcus aureus [13] = experiment: Bactericidal activity against Staphylococcus aureus ATCC 29213 assessed as decrease in bacterial count at 8 times compound MIC after 24 hrs by time-kill assay; type: functional; parameters: scale not given: the % may be the effect or the level left
How it was run: (§2)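 S. aureus ATCC 29213 at 5 × 10⁵ CFU/mL in CAMHB exposed to test agents at 2-, 4- and 8-fold MIC, in triplicate. DMSO-matched medium served as control. At successive times, aliquots serially diluted in PBS and plated on LB agar (37 °C, 16 h). Counts given as CFU/mL, mean ± SD (n = 3); 99.9% killing used as reference.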

Mus musculus [14] = experiment: Toxicity in C57BL/6 mouse infected with methicillin-resistant Staphylococcus aureus ATCC 33592 assessed as lethargy at 30 mg/kg, ip administered 1 hr post infection; type: organism-based; parameters: dose 30 mg/kg, route intraperitoneal; conditions: in vivo
How it was run: (§3)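 Female C57BL/6 mice, N = 5 per group, were infected ip with a 100% lethal dose of MRSA, 7 × 10⁷ CFU in 0.3 ml PBS. At 1 h they received one ip dose of 30 mg/kg in vehicle (40% PEG-400, 10% […], 10% DMSO in normal saline). Body weight and morbidity were recorded daily for 7 days. Mice were sacrificed on significant morbidity, including 20% weight loss.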

Staphylococcus aureus [15] = experiment: Bactericidal activity against Staphylococcus aureus ATCC 29213 assessed as decrease in bacterial count at 2 to 8 times compound MIC by time-kill assay; type: functional, organism-based; conditions: TDE = time-dependent effect; how it was run: as §2
Mus musculus [16] = experiment: Toxicity in C57BL/6 mouse infected with methicillin-resistant Staphylococcus aureus ATCC 33592 assessed as weight loss at 30 mg/kg, ip administered 1 hr post infection; type: organism-based; parameters: dose 30 mg/kg, route intraperitoneal; conditions: in vivo; how it was run: as §3
Mus musculus [17] = experiment: Toxicity in C57BL/6 mouse infected with methicillin-resistant Staphylococcus aureus ATCC 33592 assessed as decrease in body temperature at 30 mg/kg, ip administered 1 hr post infection; type: organism-based; parameters: dose 30 mg/kg, route intraperitoneal; conditions: in vivo; how it was run: as §3
Staphylococcus aureus [18] = experiment: Antibacterial activity against methicillin-resistant Staphylococcus aureus ATCC 33592 infected in C57BL/6 mouse assessed as mouse survival time at 30 mg/kg, ip administered 1 hr post infection; type: functional; conditions: route intraperitoneal; how it was run: as §3

Row | MIC (Staphylococcus aureus [4]) [µg/mL] | MIC [6] [µg/mL] | IC50 (HT-29) [µg/mL] | SMILES | MIC [11] [µg/mL] | Ratio [12] | further results
1 | 4 (≈ 7.52 µM) | 4 (≈ 7.52 µM) |  | NCCCC[C@@H](N)C(=O)Nc1ccc(-n2nc(C(F)(F)F)cc2-c2ccc3c(ccc4ccccc43)c2)cc1 |  | 0.8 | 
2 | 4 (≈ 8.37 µM) | 8 (≈ 16.7 µM) | 12.5 (≈ 26.2 µM) | NS(=O)(=O)c1ccc(-n2nc(C(F)(F)F)cc2-c2ccc(-c3ccc(Cl)cc3)cc2)cc1 |  | 3.1 | 
3 | 2 (≈ 3.62 µM) |  | 5.2 (≈ 9.41 µM) | NCCCC[C@H](N)C(=O)Nc1ccc(-n2nc(C(F)(F)F)cc2-c2ccc3c(c2)Nc2ccccc2S3)cc1 |  | 2.6 | 
4 | 4 (≈ 7.72 µM) | 4 (≈ 7.72 µM) | 4.2 (≈ 8.1 µM) | NCCC(=O)Nc1ccc(-n2nc(C(F)(F)F)cc2-c2ccc(-c3ccc(C(F)(F)F)cc3)cc2)cc1 |  | 1.1 | 
5 | 4 (≈ 6.95 µM) | 4 (≈ 6.95 µM) | 3.3 (≈ 5.73 µM) | NCCCC[C@H](N)C(=O)Nc1ccc(-n2nc(C(F)(F)F)cc2-c2ccc(-c3ccc(C(F)(F)F)cc3)cc2)cc1 |  | 0.8 | 
6 | 4 (≈ 8.07 µM) | 4 (≈ 8.07 µM) | 7.5 (≈ 15.1 µM) | NCCC(=O)Nc1ccc(-n2nc(C(F)(F)F)cc2-c2ccc3c(c2)Nc2ccccc2S3)cc1 |  | 1.9 | 
7 | 4 (≈ 8.61 µM) | 4 (≈ 8.61 µM) |  | NCCC(=O)Nc1ccc(-n2nc(C(F)(F)F)cc2-c2ccc3c(c2)oc2ccccc23)cc1 |  | 1.8 | 

Row | SMILES | MIC (Staphylococcus aureus [4]) [µg/mL] | MIC [6] [µg/mL] | IC50 (HT-29) [µg/mL] | MIC [11] [µg/mL] | Ratio [12] | further results
8 | CC1(C)S[C@@H]2[C@H](NC(=O)[C@H](N)c3ccccc3)C(=O)N2[C@H]1C(=O)O [AMPICILLIN] | 8 (≈ 22.9 µM) | 64 (≈ 183 µM) |  | 32 (≈ 91.6 µM) |  | MIC [1]: 16 µg/mL (≈ 45.8 µM); MIC (Staphylococcus aureus [2]): > 64 µg/mL; MIC [3]: 0.5 µg/mL (≈ 1.43 µM); MIC (Staphylococcus hominis): < 0.0625 µg/mL; MIC [5]: 0.25 µg/mL (≈ 0.715 µM); MIC (Staphylococcus aureus [7]): > 64 µg/mL; MIC [8]: 0.125 µg/mL (≈ 0.358 µM); MIC (Staphylococcus aureus [9]): 64 µg/mL (≈ 183 µM); MIC (Staphylococcus aureus [10]): 0.25 µg/mL (≈ 0.715 µM)
9 | NCCC(=O)Nc1ccc(-n2nc(C(F)(F)F)cc2-c2ccc3c(ccc4ccccc43)c2)cc1 | 4 (≈ 8.43 µM) | 4 (≈ 8.43 µM) | 6 (≈ 12.6 µM) |  | 1.5 | 
10 | O=C(N[C@H](CO)[C@H](O)c1ccc([N+](=O)[O-])cc1)C(Cl)Cl [CHLORAMPHENICOL] | 8 (≈ 24.8 µM) | 8 (≈ 24.8 µM) |  | 2 (≈ 6.19 µM) |  | MIC (Staphylococcus aureus [2]): 64 µg/mL (≈ 198 µM); MIC (Staphylococcus aureus [7]): 32 µg/mL (≈ 99 µM)
11 | Cc1ccc(-c2cc(C(F)(F)F)nn2-c2ccc(NS(N)(=O)=O)cc2)cc1 | 4 (≈ 10.1 µM) | 4 (≈ 10.1 µM) | 28 (≈ 70.6 µM) | 16 (≈ 40.4 µM) | 7 | MIC [1]: 4 µg/mL (≈ 10.1 µM); MIC (Staphylococcus aureus [2]): 4 µg/mL (≈ 10.1 µM); MIC (Staphylococcus aureus [7]): 4 µg/mL (≈ 10.1 µM); MIC [8]: 8 µg/mL (≈ 20.2 µM); MIC (Staphylococcus aureus [9]): 4 µg/mL (≈ 10.1 µM); MIC (Staphylococcus aureus [10]): 4 µg/mL (≈ 10.1 µM)
12 | NS(=O)(=O)Nc1ccc(-n2nc(C(F)(F)F)cc2-c2ccc3c(ccc4ccccc43)c2)cc1 | 1 (≈ 2.07 µM) | 2 (≈ 4.15 µM) |  | 2 (≈ 4.15 µM) | 12 | Activity (Staphylococcus aureus [13]): 99.91%; Activity (Mus musculus [14]): Toxic; Activity (Staphylococcus aureus [15]): tde; MIC [8]: 1 µg/mL (≈ 2.07 µM); Activity (Mus musculus [16]): > 20%; Activity (Mus musculus [17]): Toxic; Survival (Staphylococcus aureus [18]): <=2 day
